Assay results taken from ChEMBL document CHEMBL3351434, “Synthesis of novel chromeno-annulated cis-fused pyrano[3,4-c]benzopyran and naphtho pyran derivatives via domino aldol-type/hetero Diels-Alder reaction and their cytotoxicity evaluation” (Bioorg Med Chem Lett, 2014).

Columns and labels:
[1] = tested on: MDA-MB-231; assay: Cytotoxicity against human MDA-MB-231 cells by MTT assay; assay type: functional, cell-based
[2] = tested on: HeLa; assay: Cytotoxicity against human HeLa cells by MTT assay; assay type: functional, cell-based
[3] = tested on: MCF7; assay: Cytotoxicity against human MCF7 cells by MTT assay; assay type: functional, cell-based
[4] = tested on: A549; assay: Cytotoxicity against human A549 cells by MTT assay; assay type: functional, cell-based
[5] = Cytotoxicity against HEK cells by MTT assay; assay type: cell-based; conditions: human, hek293
Summary of the method: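 Cells were HEK293, a line derived from normal human embryonic kidney, used as the non-cancer counter-screen. Viability was read by MTT following a previously reported protocol.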

Compound	IC50 [1]	IC50 [2]	IC50 [3]	IC50 [4]	Activity [5]
Cc1coc2c3c(ccc2c1=O)OC[C@H]1[C@@H]3c2c(ccc(C(=O)Cc3ccccc3)c2O)OC1(C)C	> 100 µM	> 100 µM	> 100 µM	> 100 µM	–
Cc1oc2c3c(ccc2c(=O)c1C)OC[C@H]1[C@@H]3c2c(ccc(C(=O)Cc3ccccc3)c2O)OC1(C)C	> 100 µM	> 100 µM	> 100 µM	> 100 µM	–
CCC(=O)c1ccc2c(c1O)[C@@H]1c3c(ccc4c(=O)c(-c5ccccc5)c(C)oc34)OC[C@@H]1C(C)(C)O2	6.15 µM	18.2 µM	20.5 µM	19.3 µM	Non-toxic
CC(=O)c1ccc2c(c1O)[C@@H]1c3c(ccc4c(=O)c(C)c(C)oc34)OC[C@@H]1C(C)(C)O2	> 100 µM	> 100 µM	> 100 µM	> 100 µM	–
Cc1oc2c3c(ccc2c(=O)c1C)OC[C@H]1[C@@H]3c2ccc3ccccc3c2OC1(C)C	> 100 µM	> 100 µM	> 100 µM	> 100 µM	–
Cc1coc2c3c(ccc2c1=O)OC[C@H]1[C@@H]3c2ccc3ccccc3c2OC1(C)C	> 100 µM	> 100 µM	> 100 µM	> 100 µM	–
CC(=O)c1ccc2c(c1O)[C@@H]1c3c(ccc4c(=O)c(-c5ccccc5)c(C)oc34)OC[C@@H]1C(C)(C)O2	46.8 µM	4.81 µM	11.2 µM	2.53 µM	Non-toxic
Cc1coc2c3c(ccc2c1=O)OC[C@H]1[C@@H]3c2c(ccc(C(=O)c3ccccc3)c2O)OC1(C)C	5.68 µM	1.5 µM	6.24 µM	17 µM	Non-toxic
CC(=O)c1ccc2c(c1O)[C@H]1c3c(ccc4c(=O)c(C)coc34)OC[C@H]1C(C)(C)O2	> 100 µM	> 100 µM	> 100 µM	> 100 µM	–
CCC(=O)c1ccc2c(c1O)[C@H]1c3c(ccc4c(=O)c(C)coc34)OC[C@H]1C(C)(C)O2	> 100 µM	> 100 µM	> 100 µM	> 100 µM	–
Cc1oc2c3c(ccc2c(=O)c1C)OC[C@H]1[C@@H]3c2c(ccc(C(=O)c3ccccc3)c2O)OC1(C)C	> 100 µM	> 100 µM	> 100 µM	> 100 µM	–
COc1cccc2c1C(=O)c1c(O)c3c(c(O)c1C2=O)C[C@@](O)(C(=O)CO)C[C@@H]3O[C@H]1C[C@H](N)[C@H](O)[C@H](C)O1 [DOXORUBICIN]	0.5 µM	–	1.05 µM	–	–
CCC(=O)c1ccc2c(c1O)[C@@H]1c3c(ccc4c(=O)c(C)c(C)oc34)OC[C@@H]1C(C)(C)O2	> 100 µM	> 100 µM	> 100 µM	> 100 µM	–
